Rad51 HR inh – human RAD51 strand exchange inhibitors, primary screen, biochemical, fluorescence | hRad51 DNA strand exchange, fluorescence dequenching | inhibition, % at 10 µM | actives 0.085% (n = 200,000) | DNA repair protein RAD51 homolog 1 (Homo sapiens), Q06609;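 active means inhibition above 40% at the single screening dose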
Target sequence (Q06609 whole entry, looked up): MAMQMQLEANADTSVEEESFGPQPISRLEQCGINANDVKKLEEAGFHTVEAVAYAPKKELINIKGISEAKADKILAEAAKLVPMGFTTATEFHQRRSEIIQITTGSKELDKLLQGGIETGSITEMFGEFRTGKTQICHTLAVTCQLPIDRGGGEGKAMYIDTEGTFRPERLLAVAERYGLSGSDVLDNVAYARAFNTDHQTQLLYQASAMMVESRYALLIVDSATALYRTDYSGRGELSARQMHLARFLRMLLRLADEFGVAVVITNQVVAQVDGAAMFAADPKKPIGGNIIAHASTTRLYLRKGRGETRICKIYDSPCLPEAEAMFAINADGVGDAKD
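System: human Rad51 nucleoprotein filaments preassembled on unlabelled ssDNA. Reagent: labelled 47-mer dsDNA for strand exchange. Schedule: 30-min compound preincubation and 15-min exchange, both room temperature. Measured by: FRET fluorescence dequenching, excitation 485 nm, emission 520 nm. Read-out: Fluorescence-based percent inhibition, control- and blank-normalised. Benchmarks: plate controls and plate blanks.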
SKKanGAS inh – S. pyogenes SKKanGAS growth inhibitors in kanamycin, primary screen, streptokinase expression inhibitor project, SKKanGAS strain, BacTiter-Glo luminescence; actives 1.3% (n = 300,000); inhibition, % at 7.5 µM; AID 1662, 2009; 6 h;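 active means mean replicate score, as percent of positive control median, at least 50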;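 further: strain carries kanamycin resistance gene driven by streptokinase promoter and grows in 40 µg/ml kanamycin; loss of luminescence reflects streptokinase promoter inhibition or plain growth inhibition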
Ins promoter up – insulin promoter activators in MIN6 cells, imaging, high-content screening, mouse beta cells; actives 0.3% (n = 190,000); MIN6 insulin promoter-GFP reporter; stronger effect = higher value; z-score at 5 µM; AID 1625, 2009;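 active means z-score above 3 at 5 µM with at least 500 cells counted in the well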
Autophagy HCS – autophagy modulators in MEF cells, primary screen, imaging, high-content, MEF GFP-LC3; MEF GFP-LC3 puncta imaging; test concentration mostly 10 µM; calls only at 10 µM (by protocol); actives 0.98% (n = 190,000); AID 463193, 2010;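 active means percentage of spot-positive cells more than 3 SD above its plate mean, without a fluorescence outlier flag or 80% toxicity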
KCC2 mod – KCC2 cotransporter modulators, thallium flux, primary screen, cell-based, HEK293 KCC2, FluoZin-2 fluorescence, MLSMR. Solute carrier family 12 member 5 (Homo sapiens), Q9H2X9. KCC2 cells, thallium flux FluoZin-2 fluorescence. B-score of Tl+ flux slope (higher = more flux/activation; lower = inhibition) at 10 µM. actives 2.2% (n = 190,000). AID 1456, 2008;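 active means thallium flux slope and its plate-corrected score both differing from the plate sample mean at a set confidence after two filtering rounds, in either direction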;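 further: slope of fluorescence scaled to starting intensity during 10 to 20 s after thallium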
WT yeast gro inh – growth inhibition of WT strain, primary screen, mitochondrial fusion inhibitor project, WT and mutant strains, chemical genetic. mitochondrial fusion phenotypic screen. inhibition, % at 10 µM. actives 2.1% (n = 190,000). AID 1362, 2008; in the data active means inhibition above about 58%; tested in S. cerevisiae
Large screens that a line does not name were inactive. This is a sample that favours compounds with a hit; in the whole collection about 4.2% have one here.

Cc1ccccc1NC1=C/C(=N\S(=O)(=O)c2cccs2)c2ccccc2C1=O	SKKanGAS inh 90, Ins promoter up inconclusive, WT yeast gro inh 89
CCOC(=O)c1c(CN(C)C)n(-c2ccc(C)cc2)c2cc(Br)c(O)cc12	SKKanGAS inh 100
Cc1ccc(C(=O)Oc2ccc(Cl)c3cccnc23)cc1[N+](=O)[O-]	SKKanGAS inh 51.3 (no result: Rad51 HR inh)
Cc1nc(NC(=O)c2ccc(Cl)cc2)sc1-c1csc(Nc2cccc(F)c2)n1	SKKanGAS inh 73.4 (no result: KCC2 mod)
O=C(CCc1nc2ccccc2[nH]c1=O)N/N=C/c1ccccc1	none
Cc1cc(CN2CCOCC2)c(O)c(C2(C)CCCCC2)c1	WT yeast gro inh 85
Cc1ccc(NC(=O)CSc2nc(O)cc(=O)n2C)cc1	none
COc1cc(/C=C/c2ccc3cccc(O)c3n2)c(Br)cc1O	SKKanGAS inh 94 (no result: Rad51 HR inh, Ins promoter up, Autophagy HCS, KCC2 mod, WT yeast gro inh)
Cc1cccc2cc(C#N)c(SCc3nnc(-c4ccccc4[N+](=O)[O-])o3)nc12	Autophagy HCS active
Oc1ccccc1/C=N/Nc1cc(N2CCCC2)nc(N2CCCC2)n1	WT yeast gro inh 74
CCOC(=O)c1nc2sc3c(c2c(=O)[nH]1)CCCC3	none
CC(C)(C)NCC(O)c1ccc(O)c(CO)c1 (centres undefined)	none (no result: SKKanGAS inh, Ins promoter up, Autophagy HCS, KCC2 mod, WT yeast gro inh)
CCOC(=O)c1c(NC(C)=O)sc2c(OCC(O)CNC(C)(C)C)c(Br)ccc12 (centres undefined)	Autophagy HCS active
CCOC(=O)C1(Cc2ccccc2)CCN(Cc2ccon2)CC1	Autophagy HCS active
Cc1nc2nc(-c3ccccc3)cn2nc1C	none
CC(C)(C)OC(=O)N1CCC(c2cc(=O)n3[nH]cc(C(=O)Nc4ccc(F)c(Cl)c4)c3n2)CC1	SKKanGAS inh 68 (no result: Autophagy HCS, WT yeast gro inh)
Cc1[nH]c2ccccc2c1C(=O)COC(=O)c1ccc([N+](=O)[O-])s1	SKKanGAS inh 51, WT yeast gro inh 98 (no result: Ins promoter up)
Cc1cc(C)cc(OCC(=O)O/N=C(\N)c2cccnc2)c1	none (no result: Autophagy HCS, WT yeast gro inh)
O=c1c2cccc3c(N4CCOCC4)ccc(c32)c2nc3ccccc3n12	Ins promoter up 9.8 (no result: Rad51 HR inh, SKKanGAS inh, Autophagy HCS, KCC2 mod, WT yeast gro inh)
O=C(CCc1nnc(COc2ccccc2)o1)NCc1ccc(Cl)s1	none (no result: Rad51 HR inh)
CSc1ccc(/C=C/c2ccc3cccc(O)c3n2)cc1	SKKanGAS inh 100
Oc1[nH]c2ccccc2c1N=Nc1ccccc1	none (no result: Autophagy HCS, WT yeast gro inh)
COc1ccc(C(C)=O)cc1CSc1nc2ccccc2c(=O)n1-c1ccccc1C	WT yeast gro inh 61.1
O=C(NCc1ccccc1)c1ccc(-c2ccccc2C(F)(F)F)o1	WT yeast gro inh 58.0
CC1CC(C)CN(C(=O)C2CCN(S(=O)(=O)c3cccs3)CC2)C1 (centres undefined)	none (no result: Rad51 HR inh, Ins promoter up, Autophagy HCS, KCC2 mod, WT yeast gro inh)
CCC/C(=N\NC(=O)C1CC1)c1ccccc1	none (no result: Rad51 HR inh, Ins promoter up, Autophagy HCS, KCC2 mod, WT yeast gro inh)
C/C(=N\NC(=O)c1cccc(C)c1O)c1ccc(NC(=O)Cc2ccccc2)cc1	none (no result: Rad51 HR inh, Ins promoter up, Autophagy HCS, KCC2 mod, WT yeast gro inh)
O=C(COc1ccc2oc(-c3ccccc3)cc(=O)c2c1)Nc1ccccc1	none
CCOc1ccc(Oc2ccc(-c3nnc(-c4ccccc4)o3)cc2[N+](=O)[O-])cc1	Autophagy HCS active (no result: Rad51 HR inh, KCC2 mod)
Cc1ccc(NC(=S)c2nc3ccccc3s2)cc1	none
COc1ccc(/C=C(\CC(=O)O)c2nc3ccccc3s2)cc1O	none
CN1CCN(c2c(F)cc3c(=O)c(C(=O)O)cn(CCF)c3c2F)CC1	none (no result: Rad51 HR inh, SKKanGAS inh, Autophagy HCS)
COc1ccc(OC)c(/C=C/c2ccc3cccc(O)c3n2)c1	SKKanGAS inh 90 (no result: Rad51 HR inh, Ins promoter up, Autophagy HCS, KCC2 mod, WT yeast gro inh)
O=C(NC1CCCC1)C(c1cccs1)N(C(=O)c1csnn1)c1ccccc1F (centres undefined)	none (no result: Rad51 HR inh, Ins promoter up, Autophagy HCS, KCC2 mod, WT yeast gro inh)
Cc1ccc(SCc2cc(-c3ccc(Cl)cc3)no2)cc1	Ins promoter up 3.09 (no result: Rad51 HR inh)
COc1ccc(NC(=O)CN(c2ccc(C)cc2)S(=O)(=O)c2c(C)nn(C)c2C)cc1	none (no result: Rad51 HR inh, Ins promoter up, Autophagy HCS, KCC2 mod, WT yeast gro inh)

Bioassay records as filed in PubChem BioAssay.
